Bioassay records deposited in PubChem BioAssay by The Scripps Research Institute Molecular Screening Center.
CHRM1 PAM = human M1 muscarinic receptor positive allosteric modulators, primary screen, CHO-K1 cells, Fluo-8 calcium fluorescence, 1536-well | Muscarinic acetylcholine receptor M1 (Homo sapiens), P11229 | CHO-K1 hM1, ACh EC20; 0% = ACh EC20, 100% = maximal ACh | activation, % at 3 µM | 0.088% of 360,000 active; in the data active = activation above about 19%, passing the limit was not always enough
TAAR1 ag = human TAAR1 agonists, primary screen, Fluo-8 calcium fluorescence, CHO RD-HGA16 cells. Trace amine-associated receptor 1 (Homo sapiens), Q96RJ0. vehicle wells 0%, saturating PEA agonist 100%. activation, % at 3 µM. 0.99% of 360,000 active. AID 624467, 2012;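 active = activation above the mean activation of all test compounds in the run plus 3 SD, cut at about 38% in these data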
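System: CHO RD-HGA16 cells carrying human TAAR1 plus Gα16; Incubation: 17-24 h seeding, 75 min 37 °C dye, 30 min RT; Measured by: Fluo-8 fluorescence, 5 s baseline then 140 s kinetic read; Control set: DMSO and PEA EC100; Replication: single well for each compound.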
M1 antag = human M1 muscarinic receptor antagonists, primary screen, CHO-K1 cells, Fluo-8 calcium fluorescence, 1536-well | Muscarinic acetylcholine receptor M1 (Homo sapiens), P11229 | CHO-K1 hM1, ACh EC80 antagonist | inhibition, % at 3 µM | AID 588852, 2011 | 1.3% of 360,000 active;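 active = percent inhibition above its own plate's cutoff, namely the mean of that plate's compound wells plus 3 SD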;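 also: peak over basal fluorescence ratio during 140 s after agonist addition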
HTR2A ag = mouse Htr2a agonists via beta-arrestin recruitment, primary screen, cell-based, luminescence; 5-hydroxytryptamine receptor 2A (Mus musculus), P35363; CHO-K1 mHTR2A beta-arrestin complementation; percent of 30 µM serotonin response; activation, % at 7.6 µM; 0.66% of 360,000 active; AID 624169, 2012;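 active = activation above a run cutoff, the mean activation of all tested compounds plus 3 SD, cut at about 14% in these data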
Target sequence (P35363 whole entry, looked up): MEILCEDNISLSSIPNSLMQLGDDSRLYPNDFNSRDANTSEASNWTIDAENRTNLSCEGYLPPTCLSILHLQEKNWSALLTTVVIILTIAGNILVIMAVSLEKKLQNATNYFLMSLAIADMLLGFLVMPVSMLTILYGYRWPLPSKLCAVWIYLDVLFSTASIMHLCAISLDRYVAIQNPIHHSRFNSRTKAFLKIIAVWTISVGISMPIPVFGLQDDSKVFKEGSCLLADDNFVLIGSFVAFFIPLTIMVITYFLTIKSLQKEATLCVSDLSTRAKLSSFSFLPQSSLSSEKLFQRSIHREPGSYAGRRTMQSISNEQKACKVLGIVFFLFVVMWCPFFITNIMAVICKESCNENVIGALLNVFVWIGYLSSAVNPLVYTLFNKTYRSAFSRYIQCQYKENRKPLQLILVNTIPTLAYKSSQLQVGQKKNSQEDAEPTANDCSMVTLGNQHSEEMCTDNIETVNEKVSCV
M1 ag = human M1 muscarinic receptor agonists, primary screen, Fluo-8 calcium fluorescence, CHO-K1 cells, HTS; 0.33% of 360,000 active; activation, % at 3 µM; Muscarinic acetylcholine receptor M1 (Homo sapiens), P11229; CHO-K1 hM1, agonist mode; 0% DMSO, 100% acetylcholine EC100;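 active = activation above the run's mean compound activation plus 3 SD, cut at about 16% in these data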;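 also: peak over basal fluorescence ratio within a 140 s kinetic read after compound addition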
TAAR1 antagonist = human TAAR1 antagonists, primary screen, Fluo-8 calcium fluorescence, CHO RD-HGA16 cells; Trace amine-associated receptor 1 (Homo sapiens), Q96RJ0; antagonist; inhibition, % at 3 µM; 1.5% of 360,000 active;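 active = inhibition above a per-plate cutoff, the mean inhibition of test compounds on that plate plus 3 SD, cut at about 49% in these data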
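Assay system: CHO-derived RD-HGA16 cells stably expressing human TAAR1 plus Gα16. Timing: 140 s kinetic read after compound, 140 s after agonist. Technique: kinetic Fluo-8 calcium fluorescence measurement. Measure: % inhibition of agonist calcium response.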
nonsel antag count = nonselective antagonists in TAAR1 counter-screen cells, counter-screen for hTAAR1 antagonist project, cell-based, fluorescence, calcium; shares compounds with TAAR1 antagonist; counterscreen cell line, antagonist mode; inhibition, % at 3 µM; 77% of 2,400 active; AID 651780, 2012; in the data active = inhibition above about 22%;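 also: CHO-Ga16 host cells stimulated with ATP at an EC80 level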
TAAR1 ant conf = human TAAR1 antagonists, retest of hits, confirmation, cell-based, fluorescence; AID 651785, 2012; TAAR1-expressing cells, fluorescence antagonist read-out; 40% of 2,400 active; inhibition, % at 3 µM; shares compounds with TAAR1 antagonist; in the data active = inhibition above about 49%;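 also: CHO-Ga16 host cells challenged with agonist PEA near its EC80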
Ga16 nonsel ag = calcium activation in Ga16-expressing cells, counter-screen for TAAR1 antagonist project, cell-based, fluorescence. activation, % at 3 µM. 18% of 2,400 active. agonist counterscreen. shares compounds with TAAR1 antagonist; in the data active = activation above about 12%
TAAR1 ag count = TAAR1 activation by candidate antagonists – cell-based, fluorescence, counter-screen for TAAR1 antagonist project | shares compounds with TAAR1 antagonist | hTAAR1 cell line, agonist mode | activation, % at 3 µM | 2% of 2,400 active | AID 651955, 2012; in the data active = activation above about 37%;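 also: CHO cells stably expressing TAAR1 with calcium dye readout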
A number is an active result. In the library only some 3.9% were active in any assay of this set; here they are far more common.

For O=C(NCc1ccccc1)C1=C[C@H](c2ccc3c(c2)OCO3)C[C@H](OCc2ccc(CO)cc2)O1 the results were CHRM1 PAM inactive, TAAR1 ag inactive, M1 antag inactive, HTR2A ag inactive, M1 ag inactive, TAAR1 antagonist 58.9, nonsel antag count 24.7, TAAR1 ant conf inactive, Ga16 nonsel ag inactive and TAAR1 ag count inactive.
OC[C@@H]1CN(Cc2cccc(C(F)(F)F)c2)C[C@H](n2cnc3c(NCc4ccco4)ncnc32)O1 was read as CHRM1 PAM inactive, TAAR1 ag inactive, M1 antag inactive, HTR2A ag inactive, M1 ag inactive, TAAR1 antagonist 73.6, nonsel antag count 22.5, TAAR1 ant conf inactive, Ga16 nonsel ag inactive and TAAR1 ag count inactive.
Screening Cc1ccc(C)c(N2CCN(C(=O)c3ccc(CSc4nc5ccncc5[nH]4)cc3)CC2)c1 returned CHRM1 PAM inactive, TAAR1 ag inactive, M1 antag inactive, HTR2A ag inactive, M1 ag inactive, TAAR1 antagonist 50, nonsel antag count 36, TAAR1 ant conf inactive, Ga16 nonsel ag 12 and TAAR1 ag count inactive.
`S=c1nc(C2CC2)n(-c2ccccc2)[nH]1` gave CHRM1 PAM inactive, TAAR1 ag inactive, M1 antag inactive, HTR2A ag inactive, M1 ag inactive and TAAR1 antagonist inactive.
CCCCC1CCC(C(=O)N(CCCC)c2c(N)n(CCCC)c(=O)[nH]c2=O)CC1 (configuration not stated) was read as CHRM1 PAM inactive, TAAR1 ag inactive, M1 antag inactive, HTR2A ag inactive, M1 ag inactive and TAAR1 antagonist inactive.
`Cc1ccsc1C(=O)N1CCCC(C)(C(=O)NS(=O)(=O)C2CC2)C1` (configuration not stated) gave CHRM1 PAM inactive, TAAR1 ag inactive, M1 antag inactive, HTR2A ag inactive, M1 ag inactive and TAAR1 antagonist inactive.
O=C(C1=C[C@H](c2coc3ccccc3c2=O)C[C@H](OCc2ccc(CO)cc2)O1)N1CCN(Cc2ccc3c(c2)OCO3)CC1 was read as CHRM1 PAM inactive, TAAR1 ag inactive, M1 antag inactive, HTR2A ag inactive, M1 ag inactive, TAAR1 antagonist 49, nonsel antag count inactive, TAAR1 ant conf inactive, Ga16 nonsel ag inactive and TAAR1 ag count inactive.
`COc1cc(Cl)c(C)cc1NC(=O)CN1CCN(C(=O)C2CC2)CC1` gave CHRM1 PAM inactive, M1 antag inactive, HTR2A ag inactive and M1 ag inactive.
`Cc1sc2ncnc(N3CCC(C(=O)NNC(=O)COc4cccc(C(F)(F)F)c4)CC3)c2c1C` gave CHRM1 PAM inactive, TAAR1 ag inactive, M1 antag inactive, HTR2A ag inactive, M1 ag inactive, TAAR1 antagonist 63.6, nonsel antag count 28.3, TAAR1 ant conf inactive, Ga16 nonsel ag inactive and TAAR1 ag count inactive.
Screening CN(C)c1ccc(NS(=O)(=O)c2cc(Cl)ccc2Cl)cc1 returned CHRM1 PAM inactive, TAAR1 ag inactive, M1 antag inactive, HTR2A ag inactive, M1 ag inactive and TAAR1 antagonist inactive.
Screening O=C(NCc1ccccc1)c1cccc(NC(=O)C2CCCC2)c1 returned CHRM1 PAM inactive, TAAR1 ag inactive, M1 antag inactive, HTR2A ag inactive, M1 ag inactive and TAAR1 antagonist inactive.
`Cn1c(=O)n(C)c2cc(N3CCOCC3)c(NC(=O)c3ccc(F)cc3)cc21` gave CHRM1 PAM inactive, TAAR1 ag inactive, M1 antag inactive, HTR2A ag inactive, M1 ag inactive and TAAR1 antagonist inactive.
`CC(C)CC(NC(=O)OCc1ccccc1)C(=O)NC(Cc1c[nH]c2ccccc12)C(=O)O` (configuration not stated) gave CHRM1 PAM inactive, M1 antag inactive, HTR2A ag inactive and M1 ag inactive.
`COCCNC(=O)C1(C)CCCN(Cc2ccc(-n3ccnc3)cc2)C1` (configuration not stated) gave CHRM1 PAM inactive, TAAR1 ag inactive, M1 antag inactive, HTR2A ag inactive, M1 ag inactive and TAAR1 antagonist inactive.
For O=C(CNC(=O)c1cccc(Cl)c1)N/N=C/c1cccnc1 the results were CHRM1 PAM inactive, TAAR1 ag inactive, M1 antag inactive, HTR2A ag inactive, M1 ag inactive and TAAR1 antagonist inactive.
`COc1cccc(C(=O)NCC(c2cccs2)N2CCOCC2)c1` (configuration not stated) gave CHRM1 PAM inactive, TAAR1 ag inactive, M1 antag inactive, HTR2A ag inactive, M1 ag inactive, TAAR1 antagonist 100, nonsel antag count inactive, TAAR1 ant conf inactive, Ga16 nonsel ag inactive and TAAR1 ag count inactive.
CCOC(=O)C1=C(COC(=O)/C=C/c2ccc(O)c(OC)c2)NC(=O)NC1C (configuration not stated) was read as CHRM1 PAM inactive, TAAR1 ag inactive, M1 antag inactive, HTR2A ag inactive, M1 ag inactive, TAAR1 antagonist 61.9, nonsel antag count 28.4, TAAR1 ant conf 51.2, Ga16 nonsel ag 12.9 and TAAR1 ag count inactive.
For Cc1nnc(SCC(=O)NCc2ccccc2Cl)[nH]c1=O the results were CHRM1 PAM inactive, TAAR1 ag inactive, M1 antag inactive, HTR2A ag inactive, M1 ag inactive and TAAR1 antagonist inactive.
